Laboratory results reported in ChEMBL document CHEMBL1131301, “Tyrosine kinase inhibitors. 14. Structure-activity relationships for methylamino-substituted derivatives of 4-[(3-bromophenyl)amino]-6-(methylamino)-pyrido[3,4-d]pyrimidine (PD 158780), a potent and specific inhibitor of the tyrosine kinase activity of receptors for the EGF family of growth factors” (J Med Chem, 1998).
Values after ≈ are worked out from the molar mass of the structure shown.

How the values were obtained:
[1] = Aqueous solubility ([…] degree C); type: physicochemical; settings: for solubility: water, read-out: S; for S: buffer
[2] = target: T1, Epidermal growth factor receptor (Homo sapiens, UniProt P00533); assay: Inhibit of phosphorylation of a tyrosine/glutamic acid copolymer by epidermal growth factor receptor prepared from human A431 carcinoma cell vesicles by immunoaffinity chromatography.
T1 sequence (P00533 whole entry): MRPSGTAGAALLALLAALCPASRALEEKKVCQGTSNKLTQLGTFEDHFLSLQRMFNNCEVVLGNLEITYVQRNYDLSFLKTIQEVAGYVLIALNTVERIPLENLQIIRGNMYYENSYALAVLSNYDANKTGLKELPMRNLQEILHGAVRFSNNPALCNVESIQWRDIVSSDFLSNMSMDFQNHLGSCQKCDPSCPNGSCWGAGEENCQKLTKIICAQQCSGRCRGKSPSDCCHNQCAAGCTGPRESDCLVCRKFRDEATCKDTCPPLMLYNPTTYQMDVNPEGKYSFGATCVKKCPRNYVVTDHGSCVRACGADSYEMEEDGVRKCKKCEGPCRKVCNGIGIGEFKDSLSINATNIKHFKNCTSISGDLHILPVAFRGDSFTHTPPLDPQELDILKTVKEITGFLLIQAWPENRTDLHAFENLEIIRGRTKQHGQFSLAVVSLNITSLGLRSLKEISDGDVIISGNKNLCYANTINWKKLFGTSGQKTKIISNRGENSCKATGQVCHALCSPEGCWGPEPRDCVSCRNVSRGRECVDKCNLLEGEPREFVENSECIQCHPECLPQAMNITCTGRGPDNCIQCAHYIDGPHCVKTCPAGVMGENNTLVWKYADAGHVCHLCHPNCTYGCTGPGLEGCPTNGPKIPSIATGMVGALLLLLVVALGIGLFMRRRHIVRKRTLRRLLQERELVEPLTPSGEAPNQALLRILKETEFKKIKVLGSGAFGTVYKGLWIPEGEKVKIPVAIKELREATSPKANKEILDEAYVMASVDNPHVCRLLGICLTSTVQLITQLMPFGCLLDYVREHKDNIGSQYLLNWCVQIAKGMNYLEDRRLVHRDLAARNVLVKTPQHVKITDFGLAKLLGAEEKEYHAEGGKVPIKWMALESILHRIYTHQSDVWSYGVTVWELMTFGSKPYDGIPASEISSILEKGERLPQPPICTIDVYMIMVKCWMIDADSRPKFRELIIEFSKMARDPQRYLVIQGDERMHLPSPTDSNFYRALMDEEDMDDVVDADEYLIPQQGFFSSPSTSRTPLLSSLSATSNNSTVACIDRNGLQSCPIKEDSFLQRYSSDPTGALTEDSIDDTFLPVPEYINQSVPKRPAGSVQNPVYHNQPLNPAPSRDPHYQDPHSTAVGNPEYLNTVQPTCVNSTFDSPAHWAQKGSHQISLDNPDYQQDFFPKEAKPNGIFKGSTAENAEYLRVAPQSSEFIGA

[3] = target: T1, Epidermal growth factor receptor; assay: Inhibition of autophosphorylation of epidermal growth factor receptor in A431 cells in culture
Mus musculus [4] = assay: Ratio of the median treated EGFR tumor mass (mg)/median control mass*100% in mice at 38 mg/kg dose, ip b.i.d. days 1-15 administration; type: functional; settings: route intraperitoneal
Procedure, shortened: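 Nude mice (NCr nu/nu, 18-22 g) were randomized and implanted sc with tumor fragments in the right axilla on day 0. Tumor lines were A431 epidermoid, NIH 3T3 fibroblasts transfected with human EGFR, and MCF-7 breast. Dosing was ip or oral, by average cage weight, with 6 mice/dose group. Vehicle was 6% dimethylacetamide/94% 50 mM sodium lactate pH 4.0 (suspension), or isethionate salt in water.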

Mus musculus [5] = assay: Weight change of EGFR tumor bearing mice at 38 mg/kg ip dose, days 1-15 administration; type: functional; settings: route intraperitoneal
Mus musculus [6] = assay: Difference in days for treated (T) and control (C) EGFR tumor fragments to reach 750 mg in mice at 38 mg/kg ip dose, administration days 1-15; type: functional; settings: route intraperitoneal
[7] = target: T1, Epidermal growth factor receptor; assay: Inhibition of tyrosine/glutamic acid copolymer phosphorylation by epidermal growth factor receptor prepared of human A431

solubility [1]	IC50 [2]	IC50 [3]	Compound	other results
0.18 mM (≈ 72.8 µg/mL)	0.56 nM		CN(CC(O)CO)c1cc2c(Nc3cccc(Br)c3)ncnc2cn1 (configuration not stated)	
	1.7 nM	27 nM	CN(CCO)CCNc1cc2c(Nc3cccc(Br)c3)ncnc2cn1	S [1]: > 45 mM
0.4 mM (≈ 101 µg/mL)	3.1 nM		Cc1cccc(Nc2ncnc3cnc(N)cc23)c1	
32 mM (≈ 15100 µg/mL)			CN1CCN(NCCCNc2cc3c(Nc4cccc(Br)c4)ncnc3cn2)CC1	
	1.8 nM		Cc1cccc(Nc2ncnc3cnc(NCCCN4CCOCC4)cc23)c1	S [1]: > 35 mM
36 mM (≈ 16100 µg/mL)	0.93 nM	71 nM	OCCN(CCO)CCNc1cc2c(Nc3cccc(Br)c3)ncnc2cn1	
0.06 mM (≈ 20.7 µg/mL)			CN(C)c1cc2c(Nc3cccc(Br)c3)ncnc2cn1	
20 mM (≈ 9230 µg/mL)	0.35 nM	230 nM	OCCN(CCO)CCCNc1cc2c(Nc3cccc(Br)c3)ncnc2cn1	
30 mM (≈ 12000 µg/mL)	1.2 nM	16 nM	CN(C)CCCNc1cc2c(Nc3cccc(Br)c3)ncnc2cn1	
	1.1 nM		CNc1cc2c(Nc3cccc(C(F)(F)F)c3)ncnc2cn1	
		23 nM	CNc1cc2c(Nc3cccc(C)c3)ncnc2cn1	T/C (Mus musculus [4]): 68%; Weight change (Mus musculus [5]): -0.9 g; T-C (Mus musculus [6]): 2 days; IC50 [7]: 0.45 nM
0.21 mM (≈ 82 µg/mL)	0.18 nM		OCC(O)CNc1cc2c(Nc3cccc(Br)c3)ncnc2cn1 (configuration not stated)	
39 mM (≈ 15700 µg/mL)			CN(C)CCN(C)c1cc2c(Nc3cccc(Br)c3)ncnc2cn1	
	1.3 nM		Cc1cccc(Nc2ncnc3cnc(NCCc4c[nH]cn4)cc23)c1	S [1]: > 30 mM
2.5 mM (≈ 998 µg/mL)	6.4 nM	102 nM	CN1CCN(c2cc3c(Nc4cccc(Br)c4)ncnc3cn2)CC1	
17 mM (≈ 7160 µg/mL)	1.2 nM	8.1 nM	Brc1cccc(Nc2ncnc3cnc(NCCc4ccccn4)cc23)c1	
